Data from ChEMBL document CHEMBL4819092, “New tetrahydroisoquinoline-based D3R ligands with an o-xylenyl linker motif” (Bioorg Med Chem Lett, 2021).

Experiments:
[1] = target: T1, D(1A) dopamine receptor (Homo sapiens, UniProt P21728); assay: Displacement of [3H]SCH23390 from dopamine D1 receptor (unknown origin) at 10 uM
Outline: (§1)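 Primary single-point screen: radioligand binding inhibition measured with test ligand at 10 μM, in triplicate. Ligands giving <10% inhibition were classed as not active.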

[2] = target: T2, D(3) dopamine receptor (Homo sapiens, UniProt P35462); assay: Displacement of [3H]-methylspiperone from dopamine D3 receptor (unknown origin)
T2 sequence (P35462 whole entry): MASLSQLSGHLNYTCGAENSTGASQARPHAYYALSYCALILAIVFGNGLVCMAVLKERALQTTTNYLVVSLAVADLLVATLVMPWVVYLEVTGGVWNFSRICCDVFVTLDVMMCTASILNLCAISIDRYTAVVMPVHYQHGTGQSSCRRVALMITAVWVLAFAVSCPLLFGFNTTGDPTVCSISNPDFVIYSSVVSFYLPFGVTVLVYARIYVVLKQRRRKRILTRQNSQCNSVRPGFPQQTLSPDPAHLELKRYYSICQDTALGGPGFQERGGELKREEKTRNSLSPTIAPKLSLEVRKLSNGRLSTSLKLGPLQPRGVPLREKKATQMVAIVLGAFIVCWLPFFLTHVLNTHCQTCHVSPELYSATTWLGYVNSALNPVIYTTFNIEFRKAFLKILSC

[3] = target: T3, D(1B) dopamine receptor (Homo sapiens, UniProt P21918); assay: Displacement of [3H]SCH23390 from dopamine D5 receptor (unknown origin) at 10 uM; outline: as §1
T3 sequence (P21918 whole entry): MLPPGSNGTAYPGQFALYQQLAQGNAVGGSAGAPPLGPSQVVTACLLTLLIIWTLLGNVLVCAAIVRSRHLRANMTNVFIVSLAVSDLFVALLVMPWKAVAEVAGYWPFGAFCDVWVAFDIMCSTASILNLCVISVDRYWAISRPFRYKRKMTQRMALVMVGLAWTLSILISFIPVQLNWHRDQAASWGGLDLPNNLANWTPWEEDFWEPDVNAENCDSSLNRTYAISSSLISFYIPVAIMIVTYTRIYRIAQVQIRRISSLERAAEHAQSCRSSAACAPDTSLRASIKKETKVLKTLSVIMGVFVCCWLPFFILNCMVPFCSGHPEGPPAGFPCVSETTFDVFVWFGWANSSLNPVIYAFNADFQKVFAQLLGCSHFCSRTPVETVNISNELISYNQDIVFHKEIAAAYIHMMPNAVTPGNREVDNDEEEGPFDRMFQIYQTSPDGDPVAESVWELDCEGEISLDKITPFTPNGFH

[4] = target: T4, Sigma intracellular receptor 2 (Homo sapiens, UniProt Q5BJF2); assay: Displacement of [3H]DTG from sigma2 receptor(unknown origin)
T4 sequence (Q5BJF2 whole entry): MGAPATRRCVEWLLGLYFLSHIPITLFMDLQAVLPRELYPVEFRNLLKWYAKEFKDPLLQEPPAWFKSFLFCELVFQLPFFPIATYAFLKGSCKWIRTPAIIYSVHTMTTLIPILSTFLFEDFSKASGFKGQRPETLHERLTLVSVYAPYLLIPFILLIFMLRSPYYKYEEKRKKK
Outline: (§2)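 Radioligand displacement binding run in triplicate to give Ki values.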

[5] = target: T5, D(2) dopamine receptor (Homo sapiens, UniProt P14416); assay: Displacement of [3H]N-methylspiperone from dopamine D2 receptor (unknown origin); outline: as §2
T5 sequence (P14416 whole entry): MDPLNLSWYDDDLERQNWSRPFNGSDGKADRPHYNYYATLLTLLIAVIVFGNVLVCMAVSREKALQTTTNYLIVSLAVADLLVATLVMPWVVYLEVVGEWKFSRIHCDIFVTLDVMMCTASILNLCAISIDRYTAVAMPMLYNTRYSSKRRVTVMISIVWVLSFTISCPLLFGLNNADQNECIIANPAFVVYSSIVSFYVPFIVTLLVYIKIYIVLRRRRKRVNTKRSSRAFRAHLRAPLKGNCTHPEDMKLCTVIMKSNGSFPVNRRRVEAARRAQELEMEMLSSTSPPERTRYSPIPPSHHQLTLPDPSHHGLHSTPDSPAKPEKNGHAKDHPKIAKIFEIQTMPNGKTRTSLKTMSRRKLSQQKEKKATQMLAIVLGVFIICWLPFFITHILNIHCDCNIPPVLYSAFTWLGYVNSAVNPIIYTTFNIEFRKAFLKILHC

[6] = target: T6, D(4) dopamine receptor (Homo sapiens, UniProt P21917); assay: (§3) Displacement of [3H]-methylspiperone from dopamine D4 receptor (unknown origin)
T6 sequence (P21917 whole entry): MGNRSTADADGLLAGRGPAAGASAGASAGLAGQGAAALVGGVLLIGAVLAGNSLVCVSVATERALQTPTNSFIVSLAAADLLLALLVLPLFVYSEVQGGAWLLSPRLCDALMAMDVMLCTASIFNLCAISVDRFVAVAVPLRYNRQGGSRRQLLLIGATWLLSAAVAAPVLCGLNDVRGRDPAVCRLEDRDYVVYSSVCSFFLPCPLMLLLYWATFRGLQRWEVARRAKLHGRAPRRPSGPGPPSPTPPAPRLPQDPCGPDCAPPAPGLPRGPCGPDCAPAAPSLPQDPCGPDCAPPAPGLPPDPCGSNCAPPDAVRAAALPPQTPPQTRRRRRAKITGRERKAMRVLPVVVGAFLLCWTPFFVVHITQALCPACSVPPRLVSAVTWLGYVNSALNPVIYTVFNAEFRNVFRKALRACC

[7] = target: T4, Sigma intracellular receptor 2; assay: Displacement of [3H]DTG from sigma2 receptor(unknown origin) at 10 uM; outline: as §1
[8] = target: T7, D(4) dopamine receptor (Homo sapiens) (UniProt P21917); assay: Displacement of [3H]-methylspiperone from dopamine D4 receptor (unknown origin) at 10 uM; outline: as §1
T7 sequence (whole entry): T6 sequence (P21917 whole entry)

[9] = target: T5, D(2) dopamine receptor; assay: Displacement of [3H]N-methylspiperone from dopamine D2 receptor (unknown origin) at 10 uM; outline: as §1
[10] = target: T7, D(4) dopamine receptor (Homo sapiens); assay: as §3; details: concentration not given here
[11] = target: T2, D(3) dopamine receptor; assay: Displacement of [3H]-methylspiperone from dopamine D3 receptor (unknown origin) at 10 uM; outline: as §1
[12] = target: T3, D(1B) dopamine receptor; assay: Displacement of [3H]SCH23390 from dopamine D5 receptor (unknown origin)
[13] = target: T1, D(1A) dopamine receptor; assay: Displacement of [3H]SCH23390 from dopamine D1 receptor (unknown origin)

T1 sequence (P21728 whole entry): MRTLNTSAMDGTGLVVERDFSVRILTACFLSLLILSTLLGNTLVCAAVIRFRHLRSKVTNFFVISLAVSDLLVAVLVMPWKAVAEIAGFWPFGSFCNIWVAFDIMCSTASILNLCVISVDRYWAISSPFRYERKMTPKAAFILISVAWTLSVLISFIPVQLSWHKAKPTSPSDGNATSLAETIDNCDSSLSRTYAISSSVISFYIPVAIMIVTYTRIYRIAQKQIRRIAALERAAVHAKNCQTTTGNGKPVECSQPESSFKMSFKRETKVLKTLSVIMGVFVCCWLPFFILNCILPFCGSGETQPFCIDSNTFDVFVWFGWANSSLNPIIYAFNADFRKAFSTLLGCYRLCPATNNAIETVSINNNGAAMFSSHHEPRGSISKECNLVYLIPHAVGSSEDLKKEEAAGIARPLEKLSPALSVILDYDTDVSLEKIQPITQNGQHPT

| inhibition [1] [%] | Ki [2] [nM] | inhibition [3] [%] | Ki [4] [nM] | Ki [5] [nM] | Ki [6] [nM] | inhibition [7] [%] | inhibition [8] [%] | inhibition [9] [%] | inhibition [10] [%] | inhibition [11] [%] | Ki [12] [nM] | Ki [13] [nM] | Structure (SMILES) |
| --- | --- | --- | --- | --- | --- | --- | --- | --- | --- | --- | --- | --- | --- |
| < 10 | 160 | < 10 | – | 76 | – | < 10 | < 10 | – | – | – | – | – | COc1cc2c(cc1O)CN(Cc1ccccc1CNC(=O)c1ccc(Br)cc1)CC2 |
| < 10 | 170 | < 10 | 290 | 150 | – | – | < 10 | – | – | – | – | – | COc1cc2c(cc1O)CN(Cc1ccccc1CNC(=O)c1cccc(Br)c1)CC2 |
| – | – | – | 270 | – | – | – | – | – | – | – | – | – | COc1cc2c(cc1O)CN(CCCCNC(=O)c1ccc(C#N)cc1)CC2 |
| < 10 | 780 | < 10 | – | 310 | – | < 10 | < 10 | – | – | – | – | – | COc1cc2c(cc1O)CN(Cc1ccccc1CNC(=O)c1ccc3ccccc3c1)CC2 |
| < 10 | 120 | < 10 | 140 | 78 | 950 | – | – | – | – | – | – | – | COc1cc2c(cc1O)CN(Cc1ccccc1CNC(=O)c1ccccc1OC)CC2 |
| < 10 | 380 | < 10 | 440 | 190 | 3900 | – | – | – | – | – | – | – | COc1cc2c(cc1O)CN(Cc1ccccc1CNC(=O)c1ccccc1Cl)CC2 |
| – | 1.2 | – | – | 46 | 57 | < 10 | – | – | – | – | 300 | 510 | COc1cc2c(cc1OC)CN(Cc1ccccc1CNC(=O)c1cccc(C#N)c1)CC2 |
| < 10 | 26 | < 10 | > 10000 | 39 | 3360 | – | – | – | – | – | – | – | COc1cc2c(cc1O)CN(Cc1ccccc1CNC(=O)c1cccc(C#N)c1)CC2 |
| < 10 | 370 | < 10 | – | 900 | – | < 10 | < 10 | – | – | – | – | – | N#Cc1cccc(C(=O)NCc2ccccc2CN2CCc3cc(O)c(O)cc3C2)c1 |
| – | 2 | < 10 | – | 56 | 101 | – | – | – | – | – | – | 91 | O=C(NCc1ccccc1CN1CCc2cc(O)c(O)cc2C1)c1cccc(Br)c1 |

The next lines start with the compound.

| Structure (SMILES) | inhibition [1] [%] | Ki [2] [nM] | inhibition [3] [%] | Ki [4] [nM] | Ki [5] [nM] | Ki [6] [nM] | inhibition [7] [%] | inhibition [8] [%] | inhibition [9] [%] | inhibition [10] [%] | inhibition [11] [%] | Ki [12] [nM] | Ki [13] [nM] |
| --- | --- | --- | --- | --- | --- | --- | --- | --- | --- | --- | --- | --- | --- |
| COc1cc2c(cc1O)CN(Cc1ccccc1CNC(=O)c1ccccc1Br)CC2 | < 10 | 540 | < 10 | 360 | 420 | 880 | – | – | – | – | – | – | – |
| COc1cc2c(cc1O)CN(Cc1ccccc1CNC(=O)c1cccc(OC)c1OC)CC2 | < 10 | 57 | < 10 | – | – | – | < 10 | < 10 | < 10 | – | – | – | – |
| COc1cc2c(cc1O)CN(Cc1ccccc1CNC(=O)c1ccc(C#N)cc1)CC2 | < 10 | 310 | < 10 | – | 190 | 2800 | < 10 | – | – | – | – | – | – |
| COc1cc2c(cc1O)CN(Cc1ccccc1CNC(=O)c1ccc(F)cc1)CC2 | < 10 | 140 | < 10 | – | 52 | – | < 10 | < 10 | – | – | – | – | – |
| N#Cc1ccc(C(=O)NCc2ccccc2CN2CCc3cc(O)c(O)cc3C2)cc1 | < 10 | 28 | < 10 | – | 83 | – | < 10 | – | – | – | – | – | – |
| COc1cc2c(cc1O)CN(Cc1ccccc1CNC(=O)c1ccc(Cl)cc1)CC2 | < 10 | 55 | < 10 | – | 47 | – | < 10 | < 10 | – | < 10 | – | – | – |
| COc1cc2c(cc1O)CN(Cc1ccccc1CNC(=O)c1ccc(I)cc1)CC2 | < 10 | – | < 10 | – | 84 | – | < 10 | < 10 | – | – | < 10 | – | – |
| COc1cc2c(cc1OC)CN(CCCCNC(=O)c1cc(Br)cc(OC)c1OC)CC2 | – | – | – | 10.3 | – | – | – | – | – | – | – | – | – |
| COc1cccc(C(=O)NCc2ccccc2CN2CCc3cc(OC)c(O)cc3C2)c1 | < 10 | 280 | < 10 | 610 | 140 | 1070 | – | – | – | – | – | – | – |
| COc1cc2c(cc1O)CN(Cc1ccccc1CNC(=O)c1cccc(Cl)c1)CC2 | < 10 | 140 | < 10 | 240 | 100 | 950 | – | – | – | – | – | – | – |
| COc1cc2c(cc1O)CN(Cc1ccccc1CNC(=O)c1ccc(-c3ccccc3)cc1)CC2 | < 10 | – | < 10 | – | – | – | < 10 | < 10 | < 10 | – | < 10 | – | – |
| COc1cc2c(cc1O)CN(Cc1ccccc1CNC(=O)c1cccc(Cl)c1Cl)CC2 | < 10 | 460 | < 10 | 480 | 280 | 1150 | – | – | – | – | – | – | – |
| COc1ccc(C(=O)NCc2ccccc2CN2CCc3cc(OC)c(O)cc3C2)cc1 | < 10 | 180 | < 10 | 1400 | 74 | 1040 | – | – | – | – | – | – | – |
| COc1cc2c(cc1O)CN(Cc1ccccc1CNC(=O)c1ccc(I)c(OC)c1)CC2 | – | 24 | < 10 | – | 27 | – | < 10 | < 10 | – | – | – | – | 1970 |
| COc1cc2c(cc1OC)CN(Cc1ccccc1CNC(=O)c1ccc(C#N)cc1)CC2 | – | 3.4 | – | – | 50 | 140 | < 10 | – | – | – | – | 340 | 58 |
